# In ChEMBL document CHEMBL3616378 (J Med Chem, 2015):
# Key:
# [1] = Drug level in Sprague-Dawley rat cerebrospinal fluid at 1 mg/kg, ip after 1 hr; format: ADME, organism-based; conditions: read-out: Drug uptake
# Method in brief: (§1)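 Male Sprague–Dawley rats received single ip doses of 1, 3 or 10 mg/kg. Cerebrospinal fluid and plasma levels were determined at 0.5, 1 and 4 h. Mean csf concentration (nM ± SEM) is reported.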
# [2] = target: Metabotropic glutamate receptor 3 (Homo sapiens, UniProt Q14832, D279E/Q306L); test: Agonist activity at human recombinant mGlu3 receptor D279E and Q306L mutant expressed in AV12 cells assessed as stimulation of Ca2+ mobilization after 1 hr by FLIPR assay; format: functional, cell-based
# [3] = Plasma concentration in Sprague-Dawley rat at 1 mg/kg, ip after 4 hrs; format: ADME, organism-based
# Method in brief: (§2)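 Separate experiment: single ip doses of 1, 3 and 10 mg/kg to rats, compound in water adjusted to pH 7–7.5 with NaOH; plasma (with csf) sampled at 0.5, 1 and 4 h; mean plasma concentrations ± SEM reported.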
# [4] = target: T1, Metabotropic glutamate receptor 3 (Homo sapiens, UniProt Q14832); test: Antagonist activity at human recombinant mGlu3 receptor expressed in AV12 cells assessed as inhibition of glutamate-stimulated Ca2+ mobilization after 1.5 hrs by FLIPR assay; format: functional, cell-based
# T1 sequence (Q14832 whole entry): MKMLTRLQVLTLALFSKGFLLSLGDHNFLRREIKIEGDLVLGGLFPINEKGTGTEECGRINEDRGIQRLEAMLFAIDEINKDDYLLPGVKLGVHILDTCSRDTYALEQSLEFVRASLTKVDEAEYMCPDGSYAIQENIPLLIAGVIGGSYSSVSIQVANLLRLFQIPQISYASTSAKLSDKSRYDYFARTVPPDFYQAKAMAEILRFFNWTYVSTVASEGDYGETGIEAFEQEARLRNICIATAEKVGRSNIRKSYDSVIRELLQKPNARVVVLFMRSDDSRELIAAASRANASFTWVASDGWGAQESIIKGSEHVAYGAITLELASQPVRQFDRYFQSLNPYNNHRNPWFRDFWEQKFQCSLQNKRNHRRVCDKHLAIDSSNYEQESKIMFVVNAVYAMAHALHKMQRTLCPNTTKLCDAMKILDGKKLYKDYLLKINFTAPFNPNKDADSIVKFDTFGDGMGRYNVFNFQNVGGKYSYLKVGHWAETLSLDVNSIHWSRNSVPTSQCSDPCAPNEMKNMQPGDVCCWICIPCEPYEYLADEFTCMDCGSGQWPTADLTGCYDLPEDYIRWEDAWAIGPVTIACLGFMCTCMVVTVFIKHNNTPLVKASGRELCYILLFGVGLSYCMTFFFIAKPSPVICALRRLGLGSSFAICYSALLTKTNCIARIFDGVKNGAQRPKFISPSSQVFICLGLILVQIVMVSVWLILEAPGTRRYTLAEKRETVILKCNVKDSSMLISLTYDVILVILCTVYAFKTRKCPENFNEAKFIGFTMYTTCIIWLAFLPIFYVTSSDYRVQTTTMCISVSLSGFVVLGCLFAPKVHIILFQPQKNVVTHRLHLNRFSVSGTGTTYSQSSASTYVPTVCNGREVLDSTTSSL
# [5] = Half life in Sprague-Dawley rat at 1 mg/kg, ip; format: ADME, organism-based; conditions: in vivo
# Method in brief: (§3)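 Fasted male Sprague–Dawley rats (~250 g) received a single dose of compound dissolved in water and adjusted to pH 7–7.5 with NaOH, given iv, by oral gavage or ip. Serial blood samples (11–12 per rat) were drawn from a jugular vein catheter into EDTA and kept frozen. Plasma was mixed with methanol:water (1:1) containing an analogue internal standard for analysis. Mean plasma parameters are reported.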
# [6] = target: Metabotropic glutamate receptor 4 (Homo sapiens, UniProt Q14833); test: Agonist activity at human recombinant mGlu4 receptor expressed in AV12 cells assessed as stimulation of Ca2+ mobilization after 1 hr by FLIPR assay; format: functional, cell-based
# Chain of Metabotropic glutamate receptor 4 (Q14833 whole entry): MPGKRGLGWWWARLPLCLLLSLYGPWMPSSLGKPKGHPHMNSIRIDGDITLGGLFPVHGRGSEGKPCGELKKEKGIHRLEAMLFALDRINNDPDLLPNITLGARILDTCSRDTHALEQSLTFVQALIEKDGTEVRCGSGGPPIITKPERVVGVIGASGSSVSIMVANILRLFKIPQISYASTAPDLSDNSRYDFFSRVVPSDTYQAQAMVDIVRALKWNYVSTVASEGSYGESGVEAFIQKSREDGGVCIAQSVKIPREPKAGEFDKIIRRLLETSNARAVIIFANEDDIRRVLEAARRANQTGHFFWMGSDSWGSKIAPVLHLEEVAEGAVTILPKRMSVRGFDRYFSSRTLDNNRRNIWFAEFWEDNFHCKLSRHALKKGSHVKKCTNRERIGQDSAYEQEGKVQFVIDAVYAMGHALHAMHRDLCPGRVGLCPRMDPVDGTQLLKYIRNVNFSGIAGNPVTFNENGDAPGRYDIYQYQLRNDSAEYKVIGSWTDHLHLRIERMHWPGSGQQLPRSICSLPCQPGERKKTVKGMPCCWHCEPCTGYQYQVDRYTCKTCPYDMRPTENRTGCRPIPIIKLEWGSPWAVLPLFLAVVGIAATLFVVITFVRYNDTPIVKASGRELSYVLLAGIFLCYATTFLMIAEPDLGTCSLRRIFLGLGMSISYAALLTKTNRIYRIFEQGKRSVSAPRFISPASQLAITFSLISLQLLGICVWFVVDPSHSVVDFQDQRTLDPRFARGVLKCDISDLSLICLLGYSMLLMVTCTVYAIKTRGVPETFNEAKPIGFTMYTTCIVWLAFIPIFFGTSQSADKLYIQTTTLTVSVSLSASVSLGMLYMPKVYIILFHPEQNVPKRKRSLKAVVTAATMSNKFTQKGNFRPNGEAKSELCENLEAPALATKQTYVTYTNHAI
# [7] = target: Metabotropic glutamate receptor 1 (Homo sapiens, UniProt Q13255); test: Agonist activity at human recombinant mGlu1 receptor expressed in AV12 cells assessed as stimulation of Ca2+ mobilization after 1 hr by FLIPR assay; format: functional, cell-based
# [8] = Cmax in Sprague-Dawley rat at 1 mg/kg, ip; format: ADME, organism-based; parameters: dose 1 mg/kg, route intraperitoneal; conditions: in vivo; method in brief: as §3
# [9] = target: Metabotropic glutamate receptor 5 (Homo sapiens, UniProt P41594); test: Agonist activity at human recombinant mGlu5 receptor expressed in AV12 cells assessed as stimulation of Ca2+ mobilization after 1 hr by FLIPR assay; format: functional, cell-based
# [10] = target: T2, Metabotropic glutamate receptor 8 (Homo sapiens, UniProt O00222); test: Agonist activity at human recombinant mGlu8 receptor expressed in AV12 cells assessed as inhibition of forskolin-stimulated cAMP production after 1 hr by fluorescence assay; format: functional, cell-based
# T2 sequence (O00222 whole entry): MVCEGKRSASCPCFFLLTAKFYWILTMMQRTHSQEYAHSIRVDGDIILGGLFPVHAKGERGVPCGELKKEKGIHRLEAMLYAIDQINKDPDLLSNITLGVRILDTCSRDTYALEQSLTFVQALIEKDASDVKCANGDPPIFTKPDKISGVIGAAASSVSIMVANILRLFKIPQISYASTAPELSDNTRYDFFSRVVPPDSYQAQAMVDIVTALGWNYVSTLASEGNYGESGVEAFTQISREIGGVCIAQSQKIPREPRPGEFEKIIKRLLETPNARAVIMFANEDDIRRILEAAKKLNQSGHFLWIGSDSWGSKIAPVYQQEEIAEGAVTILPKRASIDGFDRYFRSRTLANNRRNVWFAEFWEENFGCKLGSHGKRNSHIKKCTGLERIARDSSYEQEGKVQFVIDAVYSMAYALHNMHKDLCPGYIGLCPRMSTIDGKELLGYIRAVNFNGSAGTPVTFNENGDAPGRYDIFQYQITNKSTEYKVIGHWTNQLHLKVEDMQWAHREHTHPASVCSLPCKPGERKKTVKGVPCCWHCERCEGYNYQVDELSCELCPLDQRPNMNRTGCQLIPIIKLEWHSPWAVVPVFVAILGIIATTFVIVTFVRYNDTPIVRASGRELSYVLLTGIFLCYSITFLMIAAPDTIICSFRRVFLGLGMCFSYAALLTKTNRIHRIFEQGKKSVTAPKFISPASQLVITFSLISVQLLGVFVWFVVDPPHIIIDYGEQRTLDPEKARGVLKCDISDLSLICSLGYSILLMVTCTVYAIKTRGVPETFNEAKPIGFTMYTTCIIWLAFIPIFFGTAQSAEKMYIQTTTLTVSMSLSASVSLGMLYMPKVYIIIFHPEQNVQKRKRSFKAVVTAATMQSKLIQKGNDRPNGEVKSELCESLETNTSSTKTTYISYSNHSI
# [11] = target: Metabotropic glutamate receptor 2 (Homo sapiens, UniProt Q14416); test: Displacement of [3H]-459477 from human recombinant mGlu2 receptor expressed in AV12 cells after 90 mins by liquid scintillation counting; format: cell-based
# [12] = target: Voltage-gated inwardly rectifying potassium channel KCNH2 (Homo sapiens, UniProt Q12809); test: Inhibition of human ERG at 10 uM
# Chain of Voltage-gated inwardly rectifying potassium channel KCNH2 (Q12809 whole entry): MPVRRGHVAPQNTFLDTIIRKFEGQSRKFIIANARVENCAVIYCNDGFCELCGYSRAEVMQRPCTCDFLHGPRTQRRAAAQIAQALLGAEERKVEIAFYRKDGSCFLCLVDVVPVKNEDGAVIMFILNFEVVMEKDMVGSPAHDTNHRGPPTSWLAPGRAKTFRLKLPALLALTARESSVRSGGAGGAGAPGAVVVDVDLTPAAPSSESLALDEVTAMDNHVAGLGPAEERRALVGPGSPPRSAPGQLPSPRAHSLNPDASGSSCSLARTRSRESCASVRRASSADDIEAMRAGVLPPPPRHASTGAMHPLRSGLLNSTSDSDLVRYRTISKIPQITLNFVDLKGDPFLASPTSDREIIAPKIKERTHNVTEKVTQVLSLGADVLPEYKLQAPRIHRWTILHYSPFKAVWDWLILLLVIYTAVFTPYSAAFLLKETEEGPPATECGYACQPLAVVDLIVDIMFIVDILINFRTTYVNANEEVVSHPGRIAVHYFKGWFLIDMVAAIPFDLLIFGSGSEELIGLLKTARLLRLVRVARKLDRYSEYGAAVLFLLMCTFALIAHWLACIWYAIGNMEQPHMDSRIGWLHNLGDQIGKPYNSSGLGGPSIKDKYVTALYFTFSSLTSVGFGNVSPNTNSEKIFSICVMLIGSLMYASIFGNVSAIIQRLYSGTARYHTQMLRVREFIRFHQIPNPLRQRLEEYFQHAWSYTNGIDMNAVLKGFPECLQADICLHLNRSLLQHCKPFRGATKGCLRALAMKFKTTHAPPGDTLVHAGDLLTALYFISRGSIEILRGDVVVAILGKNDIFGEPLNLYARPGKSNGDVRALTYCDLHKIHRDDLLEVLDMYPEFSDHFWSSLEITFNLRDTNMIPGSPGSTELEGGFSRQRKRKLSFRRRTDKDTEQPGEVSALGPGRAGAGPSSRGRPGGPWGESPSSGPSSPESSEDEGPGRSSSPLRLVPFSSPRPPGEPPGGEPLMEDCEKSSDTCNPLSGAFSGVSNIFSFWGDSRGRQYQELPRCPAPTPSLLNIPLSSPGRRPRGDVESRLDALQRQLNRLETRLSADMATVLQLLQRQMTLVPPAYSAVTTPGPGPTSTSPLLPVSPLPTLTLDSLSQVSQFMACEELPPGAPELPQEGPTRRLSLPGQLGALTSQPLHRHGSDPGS
# [13] = Plasma concentration in Sprague-Dawley rat at 3 mg/kg, ip after 4 hrs; format: ADME, organism-based; method in brief: as §2
# [14] = target: Metabotropic glutamate receptor 2 (Homo sapiens, UniProt Q14416, L300Q); test: Agonist activity at human recombinant mGlu2 receptor L300Q mutant expressed in AV12 cells assessed as stimulation of Ca2+ mobilization after 1 hr by FLIPR assay; format: functional, cell-based
# [15] = AUC (0 to 24 hrs) in Sprague-Dawley rat at 1 mg/kg, iv; format: ADME, organism-based; parameters: time < 24 hr, dose 1 mg/kg, route intravenous; conditions: in vivo; method in brief: as §3
# [16] = Drug level in Sprague-Dawley rat cerebrospinal fluid at 3 mg/kg, ip after 1 hr; format: ADME, organism-based; conditions: read-out: Drug uptake; method in brief: as §1
# [17] = target: Metabotropic glutamate receptor 3 (Homo sapiens, UniProt Q14832, Q306L); test: Agonist activity at human recombinant mGlu3 receptor Q306L mutant expressed in AV12 cells assessed as stimulation of Ca2+ mobilization after 1 hr by FLIPR assay; format: functional, cell-based
# [18] = target: T1, Metabotropic glutamate receptor 3; test: Agonist activity at human recombinant mGlu3 receptor expressed in AV12 cells assessed as stimulation of Ca2+ mobilization after 1.5 hrs by FLIPR assay; format: functional, cell-based
# [19] = AUC (0 to 24 hrs) in Sprague-Dawley rat at 1 mg/kg, ip; format: ADME, organism-based; parameters: dose 1 mg/kg, time < 24 hr, route intraperitoneal; conditions: in vivo; method in brief: as §3
# [20] = Half life in Sprague-Dawley rat at 10 mg/kg, ip; format: ADME, organism-based; conditions: in vivo; method in brief: as §3
# [21] = target: T2, Metabotropic glutamate receptor 8; test: Agonist activity at human recombinant mGlu8 receptor expressed in AV12 cells assessed as stimulation of Ca2+ mobilization after 1.5 hrs by FLIPR assay; format: functional, cell-based
# [22] = target: T1, Metabotropic glutamate receptor 3; test: Displacement of [3H]-459477 from human recombinant mGlu3 receptor expressed in AV12 cells after 90 mins by liquid scintillation counting; format: cell-based
# [23] = Tmax in Sprague-Dawley rat at 3 mg/kg, ip; format: ADME, organism-based; conditions: in vivo
# Method in brief: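 Compound dissolved in water, pH adjusted to 7–7.5 with NaOH; single dose to fasted male Sprague–Dawley rats (~250 g) by oral gavage, intravenous or intraperitoneal route. Serial blood (11–12 samples per rat) from jugular vein catheter into EDTA tubes, centrifuged, frozen; 25 µL plasma mixed with methanol:water (1:1) containing analogue internal standard.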
# [24] = Plasma concentration in Sprague-Dawley rat at 3 mg/kg, ip after 0.5 hrs; format: ADME, organism-based; method in brief: as §2
# [25] = Plasma concentration in Sprague-Dawley rat at 10 mg/kg, ip after 4 hrs; format: ADME, organism-based; method in brief: as §2
# [26] = Plasma concentration in Sprague-Dawley rat at 1 mg/kg, ip after 1 hr; format: ADME, organism-based; method in brief: as §2
# [27] = Plasma concentration in Sprague-Dawley rat at 3 mg/kg, ip after 1 hr; format: ADME, organism-based; method in brief: as §2
# [28] = Fraction unbound in human plasma; format: ADME, cell-free
# [29] = Plasma concentration in Sprague-Dawley rat at 10 mg/kg, ip after 0.5 hrs; format: ADME, organism-based; method in brief: as §2
# [30] = AUC (0 to 24 hrs) in Sprague-Dawley rat at 3 mg/kg, ip; format: ADME, organism-based; parameters: time < 24 hr, dose 3 mg/kg, route intraperitoneal; conditions: in vivo; method in brief: as §3
# [31] = Cmax in Sprague-Dawley rat at 1 mg/kg, iv; format: ADME, organism-based; parameters: dose 1 mg/kg, route intravenous; conditions: in vivo; method in brief: as §3
# [32] = Metabolic stability of the compound in dog hepatocytes assessed as loss of compound at 2 uM; format: ADME, cell-based, Canis lupus familiaris, Hepatocyte; conditions: read-out: Drug degradation
# Method in brief: (§4)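 Hepatocytes from mouse, rat, dog and human; compound tested at 2 µM; percent loss of parent compound measured.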
# [33] = Plasma concentration in Sprague-Dawley rat at 1 mg/kg, ip after 0.5 hrs; format: ADME, organism-based; method in brief: as §2
# [34] = target: Metabotropic glutamate receptor 6 (Homo sapiens, UniProt O15303); test: Agonist activity at human recombinant mGlu6 receptor expressed in AV12 cells assessed as inhibition of forskolin-stimulated cAMP production after 1 hr by fluorescence assay; format: functional, cell-based
# Chain of Metabotropic glutamate receptor 6 (O15303 whole entry): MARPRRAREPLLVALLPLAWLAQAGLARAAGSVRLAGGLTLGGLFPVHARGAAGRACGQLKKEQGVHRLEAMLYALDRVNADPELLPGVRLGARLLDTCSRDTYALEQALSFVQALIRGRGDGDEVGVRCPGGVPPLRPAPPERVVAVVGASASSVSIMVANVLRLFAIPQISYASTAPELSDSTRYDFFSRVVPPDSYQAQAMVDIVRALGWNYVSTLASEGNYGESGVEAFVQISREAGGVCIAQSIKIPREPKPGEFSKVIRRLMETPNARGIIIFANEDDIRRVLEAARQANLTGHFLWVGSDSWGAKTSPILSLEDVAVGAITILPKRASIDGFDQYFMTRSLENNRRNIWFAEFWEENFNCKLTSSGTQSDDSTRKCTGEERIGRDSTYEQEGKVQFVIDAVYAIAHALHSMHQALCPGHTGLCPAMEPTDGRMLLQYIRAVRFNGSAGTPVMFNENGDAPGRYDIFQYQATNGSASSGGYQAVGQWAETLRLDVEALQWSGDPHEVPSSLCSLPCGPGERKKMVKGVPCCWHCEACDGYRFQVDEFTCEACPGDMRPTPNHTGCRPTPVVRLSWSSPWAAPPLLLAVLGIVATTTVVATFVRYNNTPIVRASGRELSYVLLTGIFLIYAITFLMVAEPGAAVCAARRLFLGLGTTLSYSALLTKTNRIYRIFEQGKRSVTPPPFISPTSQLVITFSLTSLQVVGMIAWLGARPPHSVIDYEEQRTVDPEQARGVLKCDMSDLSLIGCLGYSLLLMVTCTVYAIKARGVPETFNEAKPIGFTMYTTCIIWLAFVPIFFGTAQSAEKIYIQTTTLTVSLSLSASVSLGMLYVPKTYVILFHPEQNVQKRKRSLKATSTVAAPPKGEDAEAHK
# Rattus norvegicus = test: Toxicity in Sprague-Dawley rat assessed as impairment of neuromuscular coordination at 3 mg/kg, ip after 1 to 3 hrs by rotarod test; format: organism-based; conditions: in vivo
# [35] = Half life in Sprague-Dawley rat at 3 mg/kg, ip; format: ADME, organism-based; conditions: in vivo; method in brief: as §3
# [36] = Metabolic stability of the compound in rat hepatocytes assessed as loss of compound at 2 uM; format: ADME, cell-based, Hepatocyte; conditions: read-out: Drug degradation; method in brief: as §4
# [37] = AUC (0 to 24 hrs) in Sprague-Dawley rat at 5 mg/kg, po; format: ADME, organism-based; parameters: time < 24 hr, dose 5 mg/kg, route oral; conditions: in vivo; method in brief: as §3
# [38] = Fraction unbound in rat plasma; format: ADME, cell-free
structure (smiles),measurement,setting,value
N[C@@]1(C(=O)O)C[C@@H](Sc2nc[nH]n2)[C@H]2[C@H](C(=O)O)[C@H]21,concentration at 1 h,[1],0.0399 µM
same,EC50,[2],1.17 µM
same,concentration at 4 h,[3],0.314 µM
same,IC50,[4],25.2 µM
same,half-life,[5],1.2 h
same,EC50,[6],> 25 µM
same,EC50,[7],> 25 µM
same,Cmax,[8],4.92 µM
same,EC50,[9],> 25 µM
same,EC50,[10],10.1 µM
same,Ki,[11],0.144 µM
same,inhibition (INH),[12],Not Active
same,concentration at 4 h,[13],0.7 µM
same,EC50,[14],0.0221 µM
same,AUC(0-t) at 24 h,[15],4.91 µM·h
same,concentration at 1 h,[16],0.0864 µM
same,EC50,[17],2.83 µM
same,EC50,[18],> 25 µM
same,AUC(0-t) at 24 h,[19],6.01 µM·h
same,half-life,[20],5.2 h
same,EC50,[21],> 25 µM
same,Ki,[22],0.156 µM
same,Tmax,[23],0.33 h
same,concentration at 0.5 h,[24],10.1 µM
same,concentration at 4 h,[25],3.02 µM
same,concentration at 1 h,[26],3.01 µM
same,concentration at 1 h,[27],4.98 µM
same,fraction unbound,[28],> 0.98
same,concentration at 0.5 h,[29],40.1 µM
same,AUC(0-t) at 24 h,[30],10.8 µM·h
same,Cmax,[31],9.54 µM
same,metabolised at 2 µM,[32],< 10%
same,concentration at 0.5 h,[33],6 µM
same,EC50,[34],3.45 µM
same,Activity,Rattus norvegicus,Non-toxic
same,half-life,[35],3.2 h
same,metabolised at 2 µM,[36],< 10%
same,AUC(0-t) at 24 h,[37],1.01 µM·h
same,fraction unbound,[38],> 0.98
